In ChEMBL document CHEMBL4152262, “Design, synthesis and evaluation of novel multi-target-directed ligands for treatment of Alzheimer's disease based on coumarin and lipoic acid scaffolds” (Eur J Med Chem, 2018):

Columns and labels:
[1] = tested on: PC-12; assay: Neuroprotection against H2O2-induced cell death in rat PC12 cells assessed as cell viability at 50 uM preincubated for 3 hrs followed by H2O2 stimulation measured after 2 hrs by MTT assay (reference value: 25.2 to 41.8%); assay type: functional; conditions: read-out: Activity
[2] = tested on: PC-12; assay: Neuroprotection against H2O2-induced cell death in rat PC12 cells assessed as cell viability at 10 uM preincubated for 3 hrs followed by H2O2 stimulation measured after 2 hrs by MTT assay (reference value: 25.2 to 41.8%); assay type: functional; conditions: read-out: Activity
[3] = tested on: PC-12; assay: Neuroprotection against H2O2-induced cell death in rat PC12 cells assessed as cell viability at 1 uM preincubated for 3 hrs followed by H2O2 stimulation measured after 2 hrs by MTT assay (reference value: 25.2 to 41.8%); assay type: functional; conditions: read-out: Activity
[4] = tested on: PC-12; assay: Neuroprotection against H2O2-induced cell death in rat PC12 cells assessed as cell viability at 5 uM preincubated for 3 hrs followed by H2O2 stimulation measured after 2 hrs by MTT assay (reference value: 25.2 to 41.8%); assay type: functional; conditions: read-out: Activity
[5] = tested on: PC-12; assay: Neuroprotection against H2O2-induced cell death in rat PC12 cells assessed as cell viability at 0.1 uM preincubated for 3 hrs followed by H2O2 stimulation measured after 2 hrs by MTT assay (reference value: 25.2 to 41.8%); assay type: functional; conditions: read-out: Activity
[6] = tested on: PC-12; assay: Neuroprotection against H2O2-induced cell death in rat PC12 cells assessed as cell viability at 20 uM preincubated for 3 hrs followed by H2O2 stimulation measured after 2 hrs by MTT assay (reference value: 25.2 to 41.8%); assay type: functional; conditions: read-out: Activity
[7] = target: Acetylcholinesterase (Electrophorus electricus, UniProt O42275); assay: Inhibition of electric eel AChE using acetylthiocholine iodide as substrate pretreated for 5 mins followed by substrate addition by Ellman's method
[8] = Inhibition of soybean 15-LOX assessed as reduction in conversion of linoleic acid to 13-hydroperoxylinoleic acid by spectrophotometric method; set-up: species or system Glycine max
Outline: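 Soybean lipoxygenase type 1-B (final 167 U/mL) with compound (DMSO stock diluted in 0.1 M phosphate buffer pH 8) and linoleic acid (134 mM in ethanol) at room temperature. Formation of 13-hydroperoxylinoleic acid followed spectrophotometrically at 234 nm.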

[9] = target: Cholinesterase (Equus caballus, UniProt P81908); assay: Inhibition of equine serum BuChE using butyrylthiocholine iodide as substrate pretreated for 5 mins followed by substrate addition by Ellman's method
Outline: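 Ellman assay with horse serum BuChE (5 IU/mL) in 0.1 M phosphate buffer pH 8.0 with DTNB. Compound was preincubated with enzyme 5 min, then butyrylthiocholine iodide was added. Absorbance read at 412 nm. IC50 from a log concentration vs % inhibition curve; triplicate runs.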

[10] = tested on: PC-12; assay: Neuroprotection against H2O2-induced cell death in rat PC12 cells assessed as increase in cell viability preincubated for 3 hrs followed by H2O2 stimulation measured after 2 hrs by MTT assay; assay type: functional, cell-based

Sequence of Acetylcholinesterase (O42275 whole entry): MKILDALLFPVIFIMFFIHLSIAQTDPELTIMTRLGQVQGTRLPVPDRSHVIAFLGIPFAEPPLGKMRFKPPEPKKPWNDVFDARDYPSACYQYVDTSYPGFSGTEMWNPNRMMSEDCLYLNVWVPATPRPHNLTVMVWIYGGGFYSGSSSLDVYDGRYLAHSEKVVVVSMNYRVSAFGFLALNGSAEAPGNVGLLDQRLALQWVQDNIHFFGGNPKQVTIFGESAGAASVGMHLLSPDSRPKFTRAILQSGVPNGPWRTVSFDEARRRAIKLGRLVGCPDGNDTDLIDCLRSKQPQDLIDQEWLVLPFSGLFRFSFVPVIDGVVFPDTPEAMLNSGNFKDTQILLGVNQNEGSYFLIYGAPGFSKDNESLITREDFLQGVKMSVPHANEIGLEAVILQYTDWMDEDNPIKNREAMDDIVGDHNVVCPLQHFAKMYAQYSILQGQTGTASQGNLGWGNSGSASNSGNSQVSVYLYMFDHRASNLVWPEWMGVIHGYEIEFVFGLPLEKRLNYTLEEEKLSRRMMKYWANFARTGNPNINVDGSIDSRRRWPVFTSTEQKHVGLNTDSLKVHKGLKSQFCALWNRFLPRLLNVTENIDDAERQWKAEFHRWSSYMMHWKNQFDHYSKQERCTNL
Sequence of Cholinesterase (P81908 whole entry): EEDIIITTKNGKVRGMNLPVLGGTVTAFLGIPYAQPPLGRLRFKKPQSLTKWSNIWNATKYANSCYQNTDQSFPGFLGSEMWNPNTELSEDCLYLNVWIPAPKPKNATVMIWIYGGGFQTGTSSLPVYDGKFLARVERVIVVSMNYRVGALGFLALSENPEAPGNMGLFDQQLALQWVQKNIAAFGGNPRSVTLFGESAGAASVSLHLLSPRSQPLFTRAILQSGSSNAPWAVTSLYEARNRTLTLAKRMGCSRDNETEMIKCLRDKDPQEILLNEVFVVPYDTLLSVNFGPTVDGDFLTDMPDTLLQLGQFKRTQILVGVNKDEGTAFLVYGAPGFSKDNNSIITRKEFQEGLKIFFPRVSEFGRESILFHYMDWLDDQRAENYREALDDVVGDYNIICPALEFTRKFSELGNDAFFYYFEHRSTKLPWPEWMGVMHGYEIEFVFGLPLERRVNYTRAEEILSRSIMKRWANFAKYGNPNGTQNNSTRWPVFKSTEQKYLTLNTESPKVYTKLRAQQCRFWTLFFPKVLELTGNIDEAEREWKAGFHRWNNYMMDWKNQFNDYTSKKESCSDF

With O=c1c(O)c(-c2ccc(O)c(O)c2)oc2cc(O)cc(O)c12 [QUERCETIN] the viability at 50 µM [1] was 58.8%, the viability at 10 µM [2] was 53.7% and the viability at 1 µM [3] was 40.7%. For the same compound, the viability at 5 µM [4] was 47.3%, the viability at 0.1 µM [5] was 36.2% and the viability at 20 µM [6] was 56.9%.
In the case of O=C(CCCCC1CCSS1)NCc1cn(CCCCCOc2ccc3cc(-c4ccc(Br)cc4)c(=O)oc3c2)nn1 (stereo not given), the viability at 50 µM [1] is reported as 53.6%, the IC50 [7] is reported as over 100 µM and the IC50 [8] is reported as over 100 µM. The viability at 10 µM [2] was 48.4%, the viability at 1 µM [3] was 43.7% and the viability at 5 µM [4] was 45.7%. The IC50 [9] was over 100 µM, the viability at 0.1 µM [5] was 41.8% and the Activity [10] was “Dose-dependent effect”. For the same compound, the viability at 20 µM [6] was 52.3%.
Compound CCOC(=O)c1cc2ccc(OCCCn3cc(CNC(=O)CCCCC4CCSS4)nn3)cc2oc1=O (stereo not given) has a viability at 50 µM [1] of 49.2%, an IC50 [7] of 55 µM and an IC50 [8] of over 100 µM. For the same compound, the viability at 10 µM [2] was 36.1%, the viability at 1 µM [3] was 28.3% and the viability at 5 µM [4] was 32.4%. For the same compound, the IC50 [9] was over 100 µM, the viability at 0.1 µM [5] was 28% and the Activity [10] was “Dose-dependent effect”. The viability at 20 µM [6] was 42.1%.
With CC(=O)c1cc2ccc(OCCCCCn3cc(CNC(=O)CCCCC4CCSS4)nn3)cc2oc1=O (stereo not given) the viability at 50 µM [1] was 18.2%, the IC50 [7] was over 100 µM and the IC50 [8] was over 100 µM. The viability at 10 µM [2] was 20.8%, the viability at 1 µM [3] was 27.4% and the viability at 5 µM [4] was 22.2%. It also gave an IC50 [9] of over 100 µM, a viability at 0.1 µM [5] of 28.9% and a viability at 20 µM [6] of 20.7%.
COc1ccc(-c2cc3ccc(OCCCCCn4cc(CNC(=O)CCCCC5CCSS5)nn4)cc3oc2=O)cc1 (stereo not given) showed a viability at 50 µM [1] of 52.8%, an IC50 [7] of over 100 µM and an IC50 [8] of over 100 µM. For the same compound, the viability at 10 µM [2] was 45.5%, the viability at 1 µM [3] was 37.1% and the viability at 5 µM [4] was 41%. For the same compound, the IC50 [9] was over 100 µM, the viability at 0.1 µM [5] was 34.5% and the Activity [10] was “Dose-dependent effect”. It also gave a viability at 20 µM [6] of 49%.
With COc1ccc(-c2cc3ccc(OCCCCn4cc(CNC(=O)CCCCC5CCSS5)nn4)cc3oc2=O)cc1 (stereo not given) the viability at 50 µM [1] was 55.3%, the IC50 [7] was over 100 µM and the IC50 [8] was over 100 µM. The viability at 10 µM [2] was 48.6%, the viability at 1 µM [3] was 36.8% and the viability at 5 µM [4] was 44.9%. The IC50 [9] was over 100 µM, the viability at 0.1 µM [5] was 32.1% and the Activity [10] was “Dose-dependent effect”. It also gave a viability at 20 µM [6] of 52.3%.
With CC(=O)c1cc2ccc(OCCCn3cc(CNC(=O)CCCCC4CCSS4)nn3)cc2oc1=O (stereo not given) the viability at 50 µM [1] was 40.7%, the IC50 [7] was 54.6 µM and the IC50 [8] was over 100 µM. For the same compound, the viability at 10 µM [2] was 38%, the viability at 1 µM [3] was 35.5% and the viability at 5 µM [4] was 37.5%. For the same compound, the IC50 [9] was over 100 µM, the viability at 0.1 µM [5] was 34.6% and the Activity [10] was “Dose-dependent effect”. For the same compound, the viability at 20 µM [6] was 39.8%.
Work on O=C(CCCCC1CCSS1)NCc1cn(CCCOc2ccc3cc(C(=O)O)c(=O)oc3c2)nn1 (stereo not given) yielded a viability at 50 µM [1] of 73.5%, an IC50 [7] of over 100 µM and an IC50 [8] of over 100 µM. It also gave a viability at 10 µM [2] of 59.9%, a viability at 1 µM [3] of 52.1% and a viability at 5 µM [4] of 57%. For the same compound, the IC50 [9] was over 100 µM, the viability at 0.1 µM [5] was 43.4% and the Activity [10] was “Dose-dependent effect”. The viability at 20 µM [6] was 66.8%.
COc1ccc(-c2cc3ccc(OCCCn4cc(CNC(=O)CCCCC5CCSS5)nn4)cc3oc2=O)cc1 (stereo not given) showed a viability at 50 µM [1] of 65.7%, an IC50 [7] of 40.2 µM and an IC50 [8] of over 100 µM. For the same compound, the viability at 10 µM [2] was 57.6%, the viability at 1 µM [3] was 47.4% and the viability at 5 µM [4] was 52.8%. The IC50 [9] was over 100 µM, the viability at 0.1 µM [5] was 42% and the Activity [10] was “Dose-dependent effect”. For the same compound, the viability at 20 µM [6] was 62%.
